Results published in ChEMBL document CHEMBL4613315, “Design of First-in-Class Dual EZH2/HDAC Inhibitor: Biochemical Activity and Biological Evaluation in Cancer Cells” (ACS Med Chem Lett, 2020).
Calls of active or inactive are those of the source. The rule behind the calls is not given here.

Experiments:
U-937 [1] = assay: Cytotoxicity against human U937 cells assessed as reduction in cell viability at 25 uM in presence of vorinostat incubated for 72 hrs by CellTiter-Glo Luminescent cell viability assay relative to control; format: functional; details: U-937, 72 h
Procedure, shortened: (§1)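 Viability after 72 h of single-agent or combined treatment with the HDAC inhibitor (0.05–0.25 μM) and the EZH2 inhibitor. EZH2 inhibitor range: U937 5–25 μM; RH4 10–50 μM. Synergy was assessed by combination index and isobologram analysis.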

[2] = Cytotoxicity against human RH4 cells assessed as combinational index measured at fraction affected value of 0.27 in presence of vorinostat at 10 uM incubated for 72 hrs by CellTiter-Glo Luminescent cell viability assay; format: functional; procedure, shortened: as §1
[3] = molecular target: T1, Histone-lysine N-methyltransferase EZH2 (Homo sapiens, UniProt Q15910); assay: Inhibition of EZH2 in human RH4 cells assessed as H3K27me3 level at 50 uM incubated for 96 hrs by Western blot analysis; format: cell-based
[4] = molecular target: T1, Histone-lysine N-methyltransferase EZH2; assay: Inhibition of EZH2 in human RH4 cells assessed as H3K27me3 level at 50 uM incubated for 72 hrs by Western blot analysis; format: cell-based
[5] = Induction of apoptosis in human RH4 cells assessed as necrotic cells at 14 uM incubated for 72 hrs by annexin V-FITC staining based flow cytometry (reference value: 0.4 %); format: functional
[6] = Cell cycle arrest in human RH4 cells assessed as S accumulation at 14 uM incubated for 72 hrs by propidium iodide staining based flow cytometry (reference value: 29.9 %); format: functional
U-937 [7] = assay: Induction of apoptosis in human U937 cells assessed as viable cells at 25 uM incubated for 72 hrs by annexin V-FITC staining based flow cytometry (reference value: 95.4 %); format: functional; details: U-937, 72 h, read-out: Activity
U-937 [8] = assay: Induction of apoptosis in human U937 cells assessed as late apoptotic cells at 25 uM incubated for 72 hrs by annexin V-FITC staining based flow cytometry (reference value: 0.7 %); format: functional
Histone deacetylase 8 = molecular target: T2, Histone deacetylase 8 (Homo sapiens, UniProt Q9BY41); assay: Inhibition of human recombinant HDAC8 using AMC-K(Ac)GL as substrate by fluorescence based assay
T2 sequence (Q9BY41 whole entry): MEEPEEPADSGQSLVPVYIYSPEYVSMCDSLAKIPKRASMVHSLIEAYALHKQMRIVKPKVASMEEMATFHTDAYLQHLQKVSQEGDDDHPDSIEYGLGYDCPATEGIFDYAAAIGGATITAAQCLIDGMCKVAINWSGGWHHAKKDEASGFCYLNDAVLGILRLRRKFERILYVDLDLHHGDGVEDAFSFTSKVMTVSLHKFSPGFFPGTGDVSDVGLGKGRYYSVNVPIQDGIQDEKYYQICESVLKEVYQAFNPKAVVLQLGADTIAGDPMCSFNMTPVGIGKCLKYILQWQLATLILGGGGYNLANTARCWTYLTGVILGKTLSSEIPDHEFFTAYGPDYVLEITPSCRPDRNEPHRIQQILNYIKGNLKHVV

[9] = Cell cycle arrest in human RH4 cells assessed as G0/G1 accumulation at 28 uM incubated for 72 hrs by propidium iodide staining based flow cytometry (reference value: 46.2 %); format: functional
U-87MG ATCC [10] = assay: Upregulation of snail in human U87 cells at 5 to 25 uM incubated for 24 hrs by Western blot analysis; format: functional, cell-based
Procedure, shortened: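 U87 glioblastoma cells exposed for 24 h at 5, 10 and 25 μM, with DMSO vehicle as control. Snail and E-cadherin protein levels were read by Western blot, with tubulin as the loading control.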

Histone deacetylase 4 = Histone deacetylase 4 (Homo sapiens, UniProt P56524); assay: Inhibition of human recombinant HDAC4 using AMC-K(TFA)GL as substrate by fluorescence based assay
U-87MG ATCC [11] = assay: Upregulation of E-cadherin levels in human U87 cells at 5 to 25 uM incubated for 24 hrs by Western blot analysis; format: functional, cell-based
Procedure, shortened: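 U87 glioblastoma cells treated 24 h at 5, 10 and 25 μM with DMSO control; E-cadherin and Snail probed by Western blot, tubulin as loading control.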

U-937 [12] = assay: Induction of apoptosis in human U937 cells assessed as early apoptotic cells at 25 uM incubated for 72 hrs by annexin V-FITC staining based flow cytometry (reference value: 3.4 %); format: functional

T1 sequence (Q15910 whole entry, looked up): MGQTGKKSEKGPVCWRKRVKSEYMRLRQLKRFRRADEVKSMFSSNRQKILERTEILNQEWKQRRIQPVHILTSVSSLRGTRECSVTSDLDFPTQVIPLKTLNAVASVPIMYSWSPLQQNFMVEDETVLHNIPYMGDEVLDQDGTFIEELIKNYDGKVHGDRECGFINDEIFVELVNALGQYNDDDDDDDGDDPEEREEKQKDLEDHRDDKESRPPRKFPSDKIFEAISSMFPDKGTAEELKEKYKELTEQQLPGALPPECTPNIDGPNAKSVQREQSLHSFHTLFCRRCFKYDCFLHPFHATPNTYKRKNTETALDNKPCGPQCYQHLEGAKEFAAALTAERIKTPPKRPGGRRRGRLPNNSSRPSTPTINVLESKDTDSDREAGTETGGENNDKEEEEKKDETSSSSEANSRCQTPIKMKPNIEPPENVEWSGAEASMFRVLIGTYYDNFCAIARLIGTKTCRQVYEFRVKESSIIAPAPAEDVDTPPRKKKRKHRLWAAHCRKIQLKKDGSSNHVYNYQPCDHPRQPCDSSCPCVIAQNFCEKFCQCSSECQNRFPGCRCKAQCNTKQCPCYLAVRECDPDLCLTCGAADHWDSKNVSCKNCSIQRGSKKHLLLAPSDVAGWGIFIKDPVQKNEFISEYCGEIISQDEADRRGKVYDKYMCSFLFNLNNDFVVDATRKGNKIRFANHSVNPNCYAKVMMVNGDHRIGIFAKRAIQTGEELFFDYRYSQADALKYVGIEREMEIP
Chain of Histone deacetylase 4 (P56524 whole entry): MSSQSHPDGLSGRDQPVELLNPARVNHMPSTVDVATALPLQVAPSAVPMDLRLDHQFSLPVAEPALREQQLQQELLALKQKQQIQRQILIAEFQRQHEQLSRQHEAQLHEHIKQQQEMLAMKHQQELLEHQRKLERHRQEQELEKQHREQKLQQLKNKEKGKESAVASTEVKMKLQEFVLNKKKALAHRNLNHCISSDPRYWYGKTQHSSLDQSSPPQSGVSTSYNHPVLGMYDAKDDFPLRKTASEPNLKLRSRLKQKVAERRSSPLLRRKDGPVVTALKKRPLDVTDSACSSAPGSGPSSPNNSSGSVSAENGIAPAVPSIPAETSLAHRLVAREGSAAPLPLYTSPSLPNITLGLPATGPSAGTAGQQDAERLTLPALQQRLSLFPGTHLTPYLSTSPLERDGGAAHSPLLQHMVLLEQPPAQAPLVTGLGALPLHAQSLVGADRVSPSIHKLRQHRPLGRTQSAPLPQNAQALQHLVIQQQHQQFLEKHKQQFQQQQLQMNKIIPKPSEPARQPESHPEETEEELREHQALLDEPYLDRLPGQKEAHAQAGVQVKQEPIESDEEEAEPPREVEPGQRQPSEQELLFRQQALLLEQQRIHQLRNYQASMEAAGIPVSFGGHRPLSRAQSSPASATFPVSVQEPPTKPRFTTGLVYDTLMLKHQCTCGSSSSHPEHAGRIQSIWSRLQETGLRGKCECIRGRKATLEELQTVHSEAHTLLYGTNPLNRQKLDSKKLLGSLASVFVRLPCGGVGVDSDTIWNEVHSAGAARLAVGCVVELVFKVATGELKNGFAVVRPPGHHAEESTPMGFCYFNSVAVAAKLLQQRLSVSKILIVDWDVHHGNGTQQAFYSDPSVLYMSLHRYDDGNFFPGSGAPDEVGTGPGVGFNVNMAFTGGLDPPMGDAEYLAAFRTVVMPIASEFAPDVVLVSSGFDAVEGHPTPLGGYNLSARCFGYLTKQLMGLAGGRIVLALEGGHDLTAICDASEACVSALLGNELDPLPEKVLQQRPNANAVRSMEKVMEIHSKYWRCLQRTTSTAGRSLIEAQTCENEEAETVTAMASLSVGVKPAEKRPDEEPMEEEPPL

SMILES | inhibition at 25 µM (U-937 [1]) [%] | CI [2] | fold change (FC) [3] | fold change (FC) [4] | Activity [5] [%] | Activity [6] [%] | viability at 25 µM (U-937 [7]) [%] | Activity (U-937 [8]) [%] | IC50 (Histone deacetylase 8) [µM] | Activity [9] [%] | Activity (U-87MG ATCC [10]) | IC50 (Histone deacetylase 4) [µM] | Activity (U-87MG ATCC [11]) | Activity (U-937 [12]) [%]
Cc1cc(C)c(CNC(=O)c2cc(C)n(-c3ccccc3)c2C)c(=O)[nH]1 | 90 | 0.64 | 0.3 | 0.3 |  |  |  |  |  |  |  |  |  | 
Cc1cc(C)c(CNC(=O)c2cc(C)n(-c3cccc(NC(=O)CCCCCCC(=O)NO)c3)c2C)c(=O)[nH]1 |  |  |  |  | 0.4 | 30.3 | 75 | 1.4 | 0.11 | 44.9 | inactive | 36.8 | Active | 23.3
